Experimental data taken from ChEMBL document CHEMBL4229554, “Design and Characterization of Novel Covalent Bromodomain and Extra-Terminal Domain (BET) Inhibitors Targeting a Methionine” (J Med Chem, 2018).
pIC50: −log10 of the molar value. The source made the active and inactive calls. The rule behind the calls is not given here.

What was measured:
[1] = biological target: T1, Bromodomain-containing protein 4 (Homo sapiens, UniProt O60885); assay: Inhibition of N-terminal His-tagged BRD4 (BD1) (unknown origin) using biotinylated tetra-acetylated histone H4 peptide after 30 mins by alpha-screen assay
[2] = biological target: T1, Bromodomain-containing protein 4; assay: Inhibition of N-terminal His-tagged BRD4 (BD2) (unknown origin) using biotinylated tetra-acetylated histone H4 peptide after 30 mins by alpha-screen assay
[3] = biological target: T1, Bromodomain-containing protein 4; assay: Inhibition of N-terminal His-tagged BRD4 (BD1/BD2) (unknown origin) using biotinylated tetra-acetylated histone H4 peptide after 30 mins by alpha-screen assay
[4] = biological target: T1, Bromodomain-containing protein 4; assay: Binding affinity to N-terminal His-tagged BRD4 (BD1) (unknown origin) assessed as change in melting temperature at 100 uM after 0.5 hrs by SYPRO orange protein staining-based thermal denaturation assay
Summary of the method: (§1)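 N-terminally His-tagged recombinant BRD4(BD1), 5 µM, incubated with 100 µM compound and 5X SYPRO Orange in 50 mM NaCl/50 mM HEPES pH 7.4 for 30 min or 4 h. Protein thermal shift melt gives ΔTm; more than one transition may be resolved.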

[5] = biological target: T1, Bromodomain-containing protein 4; assay: Binding affinity to N-terminal His-tagged BRD4 (BD1) (unknown origin) assessed as change in melting temperature at 100 uM after 4 hrs by SYPRO orange protein staining-based thermal denaturation assay; summary of the method: as §1
[6] = biological target: T1, Bromodomain-containing protein 4; assay: Inhibition of N-terminal His-tagged BRD4 (BD1) (unknown origin) using biotinylated tetra-acetylated histone H4 peptide after 5 mins by alpha-screen assay
Summary of the method: (§2)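 AlphaScreen: N-terminally His-tagged BRD4(BD1) (20–200 nM) with biotinylated tetra-acetylated H4 peptide (3–75 nM) in 50 mM HEPES, 100 mM NaCl, 0.1% BSA, pH 7.4, under green light. Nickel-chelate acceptor and streptavidin donor beads at 2 µg/mL final, serially diluted compounds added. Luminescence read at 570 nm.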

[7] = biological target: T1, Bromodomain-containing protein 4; assay: Inhibition of N-terminal His-tagged BRD4 (BD1) (unknown origin) using biotinylated tetra-acetylated histone H4 peptide after 1 hr by alpha-screen assay; summary of the method: as §2
[8] = biological target: T1, Bromodomain-containing protein 4; assay: Inhibition of N-terminal His-tagged BRD4 (BD1) (unknown origin) using biotinylated tetra-acetylated histone H4 peptide after 4 hrs by alpha-screen assay; summary of the method: as §2
MV4-11 [9] = assay: Antiproliferative activity against human MV4-11 cells preincubated for 24 hrs by followed by compound washout measured after 48 hrs post compound washout by cell-titer 96 aqueous one solution reagent-based assay; type: functional
Summary of the method: (§3)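 Washout format: MV4-11 plated at 25,000 cells/well with two-fold dilutions, triplicate wells. Cells treated 24 h, compound removed and cells washed twice with conditioned media. Growth continued 48 h in compound-free media. Read with CellTiter 96 AQueous One reagent, absorbance 490 nm, expressed as % of DMSO control.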

MV4-11 [10] = assay: Induction of apoptosis in human MV4-11 cells assessed as viable cells after 72 hrs by FITC annexin V-staining based flow cytometry (reference value: 96.4%); type: functional
MV4-11 [11] = assay: Induction of apoptosis in human MV4-11 cells assessed as early apoptotic cells after 72 hrs by FITC annexin V-staining based flow cytometry (reference value: 1.87%); type: functional
MV4-11 [12] = assay: Induction of apoptosis in human MV4-11 cells assessed as late apoptotic cells after 72 hrs by FITC annexin V-staining based flow cytometry (reference value: 1.53%); type: functional
MV4-11 [13] = assay: Induction of apoptosis in human MV4-11 cells assessed as necrotic cells after 72 hrs by FITC annexin V-staining based flow cytometry (reference value: 0.21%); type: functional
PBMC = assay: Cytotoxicity against human PBMC assessed as reduction in cell viability after 24 hrs by cell-titer 96 aqueous one solution reagent-based assay
MV4-11 [14] = assay: Antiproliferative activity against human MV4-11 cells incubated for 24 hrs followed by compound removal and further incubation for 48 hrs by cell-titer 96 aqueous one solution reagent-based assay; type: functional; summary of the method: as §3
[15] = biological target: T1, Bromodomain-containing protein 4; assay: Ratio of IC50 for inhibition of N-terminal His-tagged BRD4 (BD1) (unknown origin) using biotinylated tetra-acetylated histone H4 peptide after 4 hrs by alpha-screen assay to IC50 for inhibition of N-terminal His-tagged BRD4(BD1) (unknown origin) using biotinylated tetra-acetylated histone H4 peptide after 5 mins by alpha-screen assay; summary of the method: as §2
MV4-11 [16] = assay: Antiproliferative activity against human MV4-11 cells after 48 hrs by cell-titer 96 aqueous one solution reagent-based assay; type: functional
Summary of the method: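 MV4-11 seeded at 25,000–50,000 cells/well with two-fold compound dilutions added at seeding, triplicate wells. DMSO 0.1% final as negative control. Continuous treatment at 37 °C, 5% CO2, measured at 48 h. CellTiter 96 AQueous One reagent for 3 h, then absorbance at 490 nm. % proliferation = (OD sample − OD blank)/OD DMSO × 100. IC50 taken from dose–response.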

[17] = biological target: T1, Bromodomain-containing protein 4; assay: Irreversible inhibition of BRD4 in human MV4-11 cells assessed as suppression of MYC mRNA levels preincubated for 4 hrs followed by compound washout measured after 4 to 24 hrs post washout by RT-PCR analysis; type: cell-based
Summary of the method: (§4)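 MV4-11 cells, 50,000/well, exposed for 4 h at 37 °C, 5% CO2 to compound in IMDM + 10% FBS (0.2% DMSO final; DMSO-only control). Cells washed 3 times with conditioned media and placed in compound-free media, then harvested after washout for mRNA capture. One-step TaqMan real-time PCR with cyclophilin A reference. Results given as % of DMSO control.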

[18] = biological target: T1, Bromodomain-containing protein 4; assay: Irreversible inhibition of BRD4 in human MV4-11 cells assessed as suppression of BCL2 mRNA levels preincubated for 4 hrs followed by compound washout measured after 4 to 24 hrs post washout by RT-PCR analysis; type: cell-based; summary of the method: as §4
[19] = biological target: T1, Bromodomain-containing protein 4; assay: Irreversible inhibition of BRD4 in human MV4-11 cells assessed as suppression of CCR1 mRNA levels preincubated for 4 hrs followed by compound washout measured after 4 to 24 hrs post washout by RT-PCR analysis; type: cell-based; summary of the method: as §4
[20] = biological target: T1, Bromodomain-containing protein 4; assay: Irreversible inhibition of BRD4 in human MV4-11 cells assessed as suppression of […] mRNA levels preincubated for 4 hrs followed by compound washout measured after 4 to 24 hrs post washout by RT-PCR analysis; type: cell-based; summary of the method: as §4
[21] = biological target: T1, Bromodomain-containing protein 4; assay: Irreversible inhibition of BRD4 in human MV4-11 cells assessed as suppression of IL1RN mRNA levels preincubated for 4 hrs followed by compound washout measured after 4 to 24 hrs post washout by RT-PCR analysis; type: cell-based; summary of the method: as §4
[22] = biological target: PH-interacting protein (Homo sapiens) (UniProt Q8WWQ0); assay: Binding affinity to PHIP (unknown origin) assessed as change in melting temperature at 100 uM after 0.5 to 4 hrs by SYPRO orange protein staining-based thermal denaturation assay
Summary of the method: (§5)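 Thermal shift (PTS) screen of non-BET bromodomains. Each domain at 5 µM incubated with 100 µM covalent or control compound plus 5X SYPRO Orange in 50 mM NaCl/50 mM HEPES pH 7.4 for 30 min or 4 h. Change in Tm recorded, with a search for a high-Tm species.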

[23] = biological target: SWI/SNF-related matrix-associated actin-dependent regulator of chromatin subfamily A member 4 (Homo sapiens) (UniProt P51532); assay: Binding affinity to BRG1 (unknown origin) assessed as change in melting temperature at 100 uM after 0.5 to 4 hrs by SYPRO orange protein staining-based thermal denaturation assay; summary of the method: as §5
[24] = biological target: Transcription initiation factor TFIID subunit 1 (Homo sapiens) (UniProt P21675); assay: Binding affinity to TAF1(2) (unknown origin) assessed as change in melting temperature at 100 uM after 0.5 to 4 hrs by SYPRO orange protein staining-based thermal denaturation assay; summary of the method: as §5
[25] = biological target: Histone acetyltransferase p300 (Homo sapiens) (UniProt Q09472); assay: Binding affinity to P300 (unknown origin) assessed as change in melting temperature at 100 uM after 0.5 to 4 hrs by SYPRO orange protein staining-based thermal denaturation assay; summary of the method: as §5
Chain of Histone acetyltransferase p300 (Homo sapiens) (Q09472 whole entry): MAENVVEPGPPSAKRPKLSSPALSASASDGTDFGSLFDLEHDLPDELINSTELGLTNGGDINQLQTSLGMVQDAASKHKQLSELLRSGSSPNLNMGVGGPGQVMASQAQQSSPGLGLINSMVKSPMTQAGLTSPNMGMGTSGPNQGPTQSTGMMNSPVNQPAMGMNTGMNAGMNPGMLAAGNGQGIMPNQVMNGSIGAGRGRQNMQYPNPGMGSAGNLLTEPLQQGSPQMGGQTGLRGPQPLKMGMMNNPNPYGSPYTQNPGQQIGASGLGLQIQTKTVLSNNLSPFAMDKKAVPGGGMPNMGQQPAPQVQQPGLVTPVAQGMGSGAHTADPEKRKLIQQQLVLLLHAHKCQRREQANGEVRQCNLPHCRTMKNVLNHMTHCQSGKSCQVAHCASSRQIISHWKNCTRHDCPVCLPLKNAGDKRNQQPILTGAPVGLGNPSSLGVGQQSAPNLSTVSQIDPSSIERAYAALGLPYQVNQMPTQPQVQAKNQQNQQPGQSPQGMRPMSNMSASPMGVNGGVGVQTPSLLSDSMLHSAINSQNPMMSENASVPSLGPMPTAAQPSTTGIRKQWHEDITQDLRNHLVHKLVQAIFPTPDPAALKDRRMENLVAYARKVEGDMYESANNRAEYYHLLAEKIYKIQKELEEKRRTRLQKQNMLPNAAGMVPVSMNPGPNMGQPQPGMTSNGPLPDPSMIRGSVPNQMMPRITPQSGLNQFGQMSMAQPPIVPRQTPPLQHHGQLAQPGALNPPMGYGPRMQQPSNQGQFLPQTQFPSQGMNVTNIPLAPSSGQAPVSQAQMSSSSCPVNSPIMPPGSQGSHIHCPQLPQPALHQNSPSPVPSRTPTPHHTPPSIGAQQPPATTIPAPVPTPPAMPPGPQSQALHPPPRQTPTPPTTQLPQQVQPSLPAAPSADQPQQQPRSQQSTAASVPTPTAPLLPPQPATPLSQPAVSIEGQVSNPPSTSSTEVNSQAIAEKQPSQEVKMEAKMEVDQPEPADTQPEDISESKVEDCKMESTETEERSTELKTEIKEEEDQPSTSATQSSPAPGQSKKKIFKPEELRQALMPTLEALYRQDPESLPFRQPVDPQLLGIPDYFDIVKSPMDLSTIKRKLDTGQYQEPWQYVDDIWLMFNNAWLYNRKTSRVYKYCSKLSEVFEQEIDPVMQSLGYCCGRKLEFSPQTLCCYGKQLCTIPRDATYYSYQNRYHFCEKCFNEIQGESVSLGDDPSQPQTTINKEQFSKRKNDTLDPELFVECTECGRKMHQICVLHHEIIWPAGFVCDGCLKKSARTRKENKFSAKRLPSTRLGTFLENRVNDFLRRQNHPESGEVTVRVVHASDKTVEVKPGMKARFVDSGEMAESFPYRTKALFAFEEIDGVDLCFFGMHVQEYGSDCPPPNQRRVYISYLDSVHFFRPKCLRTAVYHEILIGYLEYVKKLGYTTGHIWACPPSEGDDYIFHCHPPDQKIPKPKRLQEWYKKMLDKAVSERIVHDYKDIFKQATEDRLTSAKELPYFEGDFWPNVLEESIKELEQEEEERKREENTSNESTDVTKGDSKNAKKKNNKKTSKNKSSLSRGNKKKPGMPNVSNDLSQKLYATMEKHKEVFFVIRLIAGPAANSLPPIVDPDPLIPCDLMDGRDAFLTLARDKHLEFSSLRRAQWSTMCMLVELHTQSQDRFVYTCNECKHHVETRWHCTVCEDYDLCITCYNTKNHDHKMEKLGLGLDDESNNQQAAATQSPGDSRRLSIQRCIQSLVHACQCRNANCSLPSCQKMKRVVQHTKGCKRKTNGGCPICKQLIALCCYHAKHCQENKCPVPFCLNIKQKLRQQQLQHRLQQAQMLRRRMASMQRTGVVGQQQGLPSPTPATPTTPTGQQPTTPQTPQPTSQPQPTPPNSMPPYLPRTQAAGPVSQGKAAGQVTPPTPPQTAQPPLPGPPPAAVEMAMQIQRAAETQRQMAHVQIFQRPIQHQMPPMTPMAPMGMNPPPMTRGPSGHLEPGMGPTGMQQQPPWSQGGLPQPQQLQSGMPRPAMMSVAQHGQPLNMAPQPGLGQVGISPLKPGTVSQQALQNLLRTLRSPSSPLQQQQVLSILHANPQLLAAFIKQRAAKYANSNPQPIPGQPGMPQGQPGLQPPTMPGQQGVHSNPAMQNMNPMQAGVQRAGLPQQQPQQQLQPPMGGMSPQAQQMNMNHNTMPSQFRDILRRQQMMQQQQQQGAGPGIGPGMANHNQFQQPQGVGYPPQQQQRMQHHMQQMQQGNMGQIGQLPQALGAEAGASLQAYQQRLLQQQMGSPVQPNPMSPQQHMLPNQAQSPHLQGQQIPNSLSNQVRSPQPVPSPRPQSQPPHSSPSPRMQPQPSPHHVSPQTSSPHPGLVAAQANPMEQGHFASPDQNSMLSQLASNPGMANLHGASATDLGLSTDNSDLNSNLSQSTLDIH

Peregrin (Homo sapiens) = biological target: T2, Peregrin (Homo sapiens) (UniProt P55201); assay: Binding affinity to BRPF1 (unknown origin) assessed as change in melting temperature at 100 uM after 0.5 to 4 hrs by SYPRO orange protein staining-based thermal denaturation assay; summary of the method: as §5
T2 sequence (whole entry): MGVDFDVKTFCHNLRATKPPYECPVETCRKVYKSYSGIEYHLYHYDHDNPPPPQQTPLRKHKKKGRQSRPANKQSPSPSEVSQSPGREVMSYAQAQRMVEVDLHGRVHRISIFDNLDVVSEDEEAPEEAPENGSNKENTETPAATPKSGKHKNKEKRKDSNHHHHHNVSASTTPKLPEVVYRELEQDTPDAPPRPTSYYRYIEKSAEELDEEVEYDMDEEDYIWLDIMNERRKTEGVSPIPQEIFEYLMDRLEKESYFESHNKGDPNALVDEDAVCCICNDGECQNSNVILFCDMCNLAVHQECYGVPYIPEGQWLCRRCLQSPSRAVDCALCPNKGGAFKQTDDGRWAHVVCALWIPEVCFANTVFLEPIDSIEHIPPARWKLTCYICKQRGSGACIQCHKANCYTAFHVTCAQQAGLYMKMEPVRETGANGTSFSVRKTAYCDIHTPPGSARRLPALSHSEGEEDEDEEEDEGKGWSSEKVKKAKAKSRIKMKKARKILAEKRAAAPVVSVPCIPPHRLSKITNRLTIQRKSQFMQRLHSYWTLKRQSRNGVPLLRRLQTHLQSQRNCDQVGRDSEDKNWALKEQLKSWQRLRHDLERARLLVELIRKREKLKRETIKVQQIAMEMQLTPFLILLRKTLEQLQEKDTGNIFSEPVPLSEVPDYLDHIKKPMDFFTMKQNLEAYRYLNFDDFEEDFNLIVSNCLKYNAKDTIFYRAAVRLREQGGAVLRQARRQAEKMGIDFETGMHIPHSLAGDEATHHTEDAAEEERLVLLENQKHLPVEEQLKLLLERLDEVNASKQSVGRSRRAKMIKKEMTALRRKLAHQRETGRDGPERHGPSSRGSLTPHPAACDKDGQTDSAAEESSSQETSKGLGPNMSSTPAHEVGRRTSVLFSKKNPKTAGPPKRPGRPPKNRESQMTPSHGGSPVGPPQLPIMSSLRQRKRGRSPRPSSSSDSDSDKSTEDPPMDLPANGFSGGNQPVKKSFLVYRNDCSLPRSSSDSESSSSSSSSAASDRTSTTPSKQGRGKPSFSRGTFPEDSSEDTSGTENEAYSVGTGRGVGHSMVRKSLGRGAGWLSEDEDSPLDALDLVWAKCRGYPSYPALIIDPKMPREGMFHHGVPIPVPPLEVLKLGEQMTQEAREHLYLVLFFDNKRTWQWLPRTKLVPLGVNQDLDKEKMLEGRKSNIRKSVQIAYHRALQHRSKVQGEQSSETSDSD

[26] = biological target: CREB-binding protein (Homo sapiens) (UniProt Q92793); assay: Binding affinity to CREBBP (unknown origin) assessed as change in melting temperature at 100 uM after 0.5 to 4 hrs by SYPRO orange protein staining-based thermal denaturation assay; summary of the method: as §5
Chain of CREB-binding protein (Homo sapiens) (Q92793 2-2442 limits assumed): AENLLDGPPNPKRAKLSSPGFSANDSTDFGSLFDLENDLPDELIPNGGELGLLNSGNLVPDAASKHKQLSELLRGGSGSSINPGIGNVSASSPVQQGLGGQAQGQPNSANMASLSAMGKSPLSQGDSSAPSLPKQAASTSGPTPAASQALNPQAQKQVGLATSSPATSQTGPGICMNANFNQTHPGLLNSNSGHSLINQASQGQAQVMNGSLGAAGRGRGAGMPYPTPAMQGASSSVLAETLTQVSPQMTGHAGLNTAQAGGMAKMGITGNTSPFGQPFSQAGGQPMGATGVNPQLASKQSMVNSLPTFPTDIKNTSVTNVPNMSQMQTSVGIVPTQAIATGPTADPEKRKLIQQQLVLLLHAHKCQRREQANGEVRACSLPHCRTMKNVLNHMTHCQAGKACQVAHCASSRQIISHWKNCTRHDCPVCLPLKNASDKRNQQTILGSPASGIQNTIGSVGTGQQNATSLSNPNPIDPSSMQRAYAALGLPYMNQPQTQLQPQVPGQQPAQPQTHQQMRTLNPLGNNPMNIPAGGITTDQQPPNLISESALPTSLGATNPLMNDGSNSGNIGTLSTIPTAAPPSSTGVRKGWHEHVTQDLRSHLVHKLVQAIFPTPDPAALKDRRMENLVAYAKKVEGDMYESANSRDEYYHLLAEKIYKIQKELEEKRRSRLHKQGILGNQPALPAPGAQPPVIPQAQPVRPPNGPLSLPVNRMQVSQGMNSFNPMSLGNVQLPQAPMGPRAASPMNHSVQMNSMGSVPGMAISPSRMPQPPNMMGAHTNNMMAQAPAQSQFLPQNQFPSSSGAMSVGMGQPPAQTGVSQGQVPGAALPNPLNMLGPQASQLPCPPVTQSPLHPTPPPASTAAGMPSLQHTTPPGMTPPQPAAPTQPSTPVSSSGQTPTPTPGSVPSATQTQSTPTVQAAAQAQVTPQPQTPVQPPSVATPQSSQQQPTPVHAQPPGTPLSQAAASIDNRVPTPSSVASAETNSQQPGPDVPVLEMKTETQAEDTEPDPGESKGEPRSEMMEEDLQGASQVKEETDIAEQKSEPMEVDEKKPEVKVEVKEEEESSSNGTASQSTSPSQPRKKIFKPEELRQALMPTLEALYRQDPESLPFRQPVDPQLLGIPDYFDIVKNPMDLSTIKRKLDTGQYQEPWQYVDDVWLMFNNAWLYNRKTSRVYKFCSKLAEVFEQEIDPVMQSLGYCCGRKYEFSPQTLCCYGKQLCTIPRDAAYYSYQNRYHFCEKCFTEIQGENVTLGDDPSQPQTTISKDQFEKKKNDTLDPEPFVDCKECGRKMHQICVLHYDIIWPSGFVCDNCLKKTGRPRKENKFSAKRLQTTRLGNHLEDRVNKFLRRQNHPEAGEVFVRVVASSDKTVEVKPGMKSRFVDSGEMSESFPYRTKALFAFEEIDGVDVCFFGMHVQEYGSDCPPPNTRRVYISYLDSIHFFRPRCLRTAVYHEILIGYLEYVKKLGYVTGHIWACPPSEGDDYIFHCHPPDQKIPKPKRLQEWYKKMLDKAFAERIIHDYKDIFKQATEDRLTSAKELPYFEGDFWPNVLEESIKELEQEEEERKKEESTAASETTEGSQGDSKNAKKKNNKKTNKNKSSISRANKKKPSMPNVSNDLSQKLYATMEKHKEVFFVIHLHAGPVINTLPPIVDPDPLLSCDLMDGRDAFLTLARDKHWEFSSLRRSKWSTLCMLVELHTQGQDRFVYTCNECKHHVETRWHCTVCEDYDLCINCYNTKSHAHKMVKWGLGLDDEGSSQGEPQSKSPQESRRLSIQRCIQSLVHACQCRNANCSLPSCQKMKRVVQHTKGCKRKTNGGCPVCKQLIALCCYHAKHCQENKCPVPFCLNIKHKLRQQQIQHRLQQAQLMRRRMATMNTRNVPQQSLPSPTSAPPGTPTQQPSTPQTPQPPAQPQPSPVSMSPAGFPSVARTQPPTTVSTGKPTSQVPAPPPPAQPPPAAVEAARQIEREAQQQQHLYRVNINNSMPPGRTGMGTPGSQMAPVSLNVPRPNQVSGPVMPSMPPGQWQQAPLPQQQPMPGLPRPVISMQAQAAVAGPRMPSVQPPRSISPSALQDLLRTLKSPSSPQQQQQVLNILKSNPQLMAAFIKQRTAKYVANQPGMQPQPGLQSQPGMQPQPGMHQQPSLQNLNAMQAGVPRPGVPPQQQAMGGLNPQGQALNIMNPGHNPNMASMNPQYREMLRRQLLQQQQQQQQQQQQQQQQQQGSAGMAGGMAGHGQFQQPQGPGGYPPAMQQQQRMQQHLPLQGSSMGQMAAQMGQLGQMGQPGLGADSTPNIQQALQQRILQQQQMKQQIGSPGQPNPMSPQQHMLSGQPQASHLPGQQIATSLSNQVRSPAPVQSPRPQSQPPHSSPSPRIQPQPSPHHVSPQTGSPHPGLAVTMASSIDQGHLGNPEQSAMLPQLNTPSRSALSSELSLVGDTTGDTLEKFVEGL

SMILES: Cc1noc(C)c1-c1cc(N)c2ncn(Cc3ccc(C4CO4)cc3)c2c1 (centres undefined)
- pIC50 [1]: 7.30
- pIC50 [2]: 7.30
- pIC50 [3]: 7.22
- Activity [4]: Active
- Activity [5]: Active
- pIC50 [6]: 6.56
- pIC50 [7]: 7.12
- pIC50 [8]: 7.82
- Activity (MV4-11 [9]): Active
- Activity (MV4-11 [10]): 12.5%
- Activity (MV4-11 [11]): 65.9%
- Activity (MV4-11 [12]): 19.6%
- Activity (MV4-11 [13]): 2.05%
- Activity (PBMC): Non-Toxic
- Activity (MV4-11 [14]): Active
- Ratio IC50 [15]: 18

SMILES: Cc1noc(C)c1-c1ccc(=O)n(Cc2ccc(C3CO3)c(F)c2)c1 (centres undefined)
- pIC50 [1]: 6.80
- pIC50 [2]: 6.89
- Activity [4]: Active
- Activity [5]: Active
- Activity (MV4-11 [16]): Active
- Activity (MV4-11 [9]): Active
- inhibition [17]: Active
- inhibition [18]: Active
- inhibition [19]: Active
- inhibition [20]: Active
- inhibition [21]: Active
- Activity (MV4-11 [14]): Active
- Activity [22]: inactive
- Activity [23]: inactive
- Activity [24]: inactive
- Activity [25]: inactive
- Activity (Peregrin (Homo sapiens)): inactive
- Activity [26]: inactive
